This is a sample that favours compounds with a hit; in the whole collection about 1.9% have one here.
NCF1 inh: p47phox (human) inhibition; P14598; p47phox/p22phox peptide binding, fluorescence polarization, 2 h; inhibition, % at 24.7 µM; actives 0.53% (n = 220,000); AID 1274;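 active = inhibition above about 30%, limit read from the data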;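 note: 0% = p47phox with labelled peptide and 100% = labelled peptide alone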
pCIP destab: lowers stability of the mouse p/CIP coactivator protein; actives 0.01% (n = 290,000); F442A p/CIP-EGFP cells, EGFP fluorescence, 16 h; Q05BA5; decrease of EGFP signal, % at 10 µM;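 active = EGFP signal decrease of at least 30% at 10 µM or well 3 SD below plate mean, unless failing retest; inactive = the rest, including hits failing retest or dose response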
Target sequence (Q05BA5 1-1403): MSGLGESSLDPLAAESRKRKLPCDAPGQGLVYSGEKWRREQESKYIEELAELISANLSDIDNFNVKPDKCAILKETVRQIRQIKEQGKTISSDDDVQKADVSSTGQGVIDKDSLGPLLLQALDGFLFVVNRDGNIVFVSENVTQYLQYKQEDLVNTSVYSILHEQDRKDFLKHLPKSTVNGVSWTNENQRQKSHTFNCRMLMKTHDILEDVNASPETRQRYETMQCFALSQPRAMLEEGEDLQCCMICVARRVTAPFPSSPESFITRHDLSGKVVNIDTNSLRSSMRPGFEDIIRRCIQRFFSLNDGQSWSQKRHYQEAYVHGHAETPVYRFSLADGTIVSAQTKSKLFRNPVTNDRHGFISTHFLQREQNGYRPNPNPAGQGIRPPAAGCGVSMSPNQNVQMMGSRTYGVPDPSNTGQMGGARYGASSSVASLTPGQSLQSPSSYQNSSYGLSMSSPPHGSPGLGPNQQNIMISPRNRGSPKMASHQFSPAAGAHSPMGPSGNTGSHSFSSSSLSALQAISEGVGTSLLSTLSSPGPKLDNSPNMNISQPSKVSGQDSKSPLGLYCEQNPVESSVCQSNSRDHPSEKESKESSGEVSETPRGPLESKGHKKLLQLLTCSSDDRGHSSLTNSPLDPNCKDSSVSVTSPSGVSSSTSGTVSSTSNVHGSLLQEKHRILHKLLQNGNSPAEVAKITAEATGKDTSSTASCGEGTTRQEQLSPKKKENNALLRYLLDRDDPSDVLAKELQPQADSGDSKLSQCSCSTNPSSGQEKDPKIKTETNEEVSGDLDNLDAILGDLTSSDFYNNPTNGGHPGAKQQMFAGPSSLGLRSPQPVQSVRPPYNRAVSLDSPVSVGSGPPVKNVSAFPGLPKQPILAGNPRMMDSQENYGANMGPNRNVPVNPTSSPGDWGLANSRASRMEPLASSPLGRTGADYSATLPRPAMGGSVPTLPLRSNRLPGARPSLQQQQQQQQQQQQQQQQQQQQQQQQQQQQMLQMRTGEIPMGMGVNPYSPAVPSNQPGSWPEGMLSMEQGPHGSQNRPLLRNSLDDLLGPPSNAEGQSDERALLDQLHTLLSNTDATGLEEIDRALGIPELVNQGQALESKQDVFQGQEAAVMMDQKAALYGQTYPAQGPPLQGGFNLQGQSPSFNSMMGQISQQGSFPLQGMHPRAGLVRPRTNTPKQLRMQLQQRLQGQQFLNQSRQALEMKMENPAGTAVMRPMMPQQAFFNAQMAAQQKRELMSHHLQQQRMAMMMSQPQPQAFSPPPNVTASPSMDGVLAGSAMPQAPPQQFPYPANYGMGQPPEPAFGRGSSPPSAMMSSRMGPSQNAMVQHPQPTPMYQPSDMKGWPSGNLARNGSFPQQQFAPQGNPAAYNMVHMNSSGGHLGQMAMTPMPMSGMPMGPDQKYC
Dynein transport: dynein cargo transport inhibition; 3617.4 mouse cells, GR-EGFP nuclear translocation imaging; test concentration mostly 20 µM; stimulated with dexamethasone, 1 µM; hits give low values; z-score, hits read low; actives 0.47% (n = 220,000);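 active = plate z-score of nuclear minus cytoplasmic receptor signal below a set negative limit, without overly bright fluorescence or cell loss, cut at about -3.5 in these data, passing the limit was not always enough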;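 note: z-score of nuclear minus cytoplasmic ring GR-EGFP intensity difference per well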
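Medium: Induction medium lacking tetracycline, stripped serum | Probe or stimulus: 1.0 µM final dexamethasone stimulus | Schedule: 48 h induction, then 1 h compound, then 30 min agonist, 37 °C | Signal: Automated 10x imaging of fixed Hoechst-stained cells | Evaluation: Per-cell GR-EGFP intensity, nucleus versus surrounding cytoplasmic ring, well-averaged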
RAM inhibit: yeast RAM network inhibition. S. cerevisiae dse1pr::URA3 reporter, 5-FOA growth OD615, 2 d; analog-sensitive cbk1-as2 kinase mutant strain. inhibition, % at 50 µM. actives 1.8% (n = 190,000);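 active = inhibition above a set limit, 3 SD over mean compound inhibition, cut at about 8.4% in these data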;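 note: 0% = DMSO-only wells with no growth and 100% = 10 µM 1-NA-PP1 full growth; inhibition rescues growth on 5-FOA so higher OD means more RAM inhibition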
* = called active by the depositor; x = no result given.

SMILES	NCF1 inh	pCIP destab	Dynein transport	RAM inhibit
CCn1c(Cc2c(C)[nH]c3ccccc23)nnc1SCC(=O)NCc1ccccc1	40.8*	-8.6	-0.236	1.9
Clc1cccc(CSc2nnc(-c3c[nH]c4ccccc34)o2)c1	-7.3	-6.4	-0.759	10.1*
CCOc1ccccc1/C=N/Nc1ccccc1[N+](=O)[O-]	-21.4	4.7	1.64	9.8*
Cc1cc([N+](=O)[O-])nn1CC(=O)NCc1nc2ccccc2[nH]1	41.2*	2.3	1.22	-0.7
COc1ccc(N2Cc3cccc(C(=O)NC(C)CCc4ccco4)c3C2=O)cc1 (stereo not drawn)	-36.0	-20.2	-2.52	7.2
O=C(COC(=O)c1ccccn1)Nc1cccc(Cl)c1	35.9*	-2.5	-1.01	0.8
CCN(CC)c1ccc2cc(-c3nc4ccccc4n3C)c(=O)oc2c1	-24.3	-115.0	1.7	0.1
COCc1cc(C)nc(SCC(=O)Oc2ccccc2)c1C#N	-4.0	5.1	-0.597	9.1*
O=C1c2cccc3c(N4CCCCC4)ccc(c23)C(=O)N1CCO	-35.2	-313.9	-0.622	2.8
Cc1ccc(NC(=O)C2(S(=O)(=O)c3ccc(Cl)cc3)CC2)cc1	x	0.9	x	x
Cc1ccc(/C=C/C(=O)Nc2ccccc2C(N)=O)cc1	-0.2	-0.8	2.17	1.4
CN(C)c1cc[n+](CC(=O)Nc2ccc(Oc3ccccc3)cc2)cc1	5.0	-2.7	-1.6	2.2
CCCOc1ccccc1Cn1c(=O)oc2ccc(C)cc21	-3.7	0.0	1.12	0.6
Cc1ccc(NC2=C/C(=N/S(=O)(=O)c3cccs3)c3ccccc3C2=O)cc1C	36.1*	7.6	0.281	1.2
Cc1ccc(CNC(=O)Cn2ccc3cc(S(=O)(=O)N4CCCC4)ccc32)o1	x	-4.7	x	x
Cc1cc(O)ccc1Nc1nc2ccccc2nc1Nc1ccc(O)cc1C	56.0*	-9.5	0.628	0.6
Cc1ccc(-n2nc3c(c2NC(=O)C(C)C)CS(=O)(=O)C3)c(C)c1	x	-10.4	x	x
CCCCCCCNC(=O)C1CC(=O)N(C)C(=Nc2ccc(OC)cc2)S1 (stereo not drawn)	-9.3	6.5	0.206	9.3*
N#Cc1cc2c(nc1S(=O)(=O)Cc1ccccc1)CCCC2	2.1	7.0	-1.57	-0.6
Cc1nc(NC(=O)c2ccc(Cl)cc2)sc1-c1csc(Nc2cccc(F)c2)n1	158.2*	-9.1	-0.0501	7.2
CCn1cc(-c2cc(C(=O)O)c3ccccc3n2)cn1	4.5	5.7	-0.737	-0.4
O=C(c1ccc(COc2c(F)c(F)cc(F)c2F)o1)N1CCN(c2ccccc2)CC1	-22.7	-8.5	-0.37	11.3*
CC1=Nc2ccccc2/C1=C\c1nc(-c2ccccc2)oc1O	-28.8	-16.1	-2.03	5.3
Cc1nc([N+](=O)[O-])c(NCCO)n1Cc1ccccc1	-4.0	3.4	0.676	2.6
Cc1cccc(N2CCN(C(=O)c3ccc4nc[nH]c4c3)CC2)c1C	-11.1	-4.0	-0.209	1.1
SMILES	NCF1 inh	pCIP destab	Dynein transport	RAM inhibit
O=c1c2ccccc2c(C=Nc2cccc(S(=O)(=O)NCc3ccco3)c2)c(O)n1-c1ccc(Cl)cn1	-27.6	2.1	-0.303	8.6*
COCc1cc(=O)[nH]c(Nc2nc3ccccc3o2)n1	-9.0	5.0	0.101	1.4
CCc1cccc(C)c1NC(=S)N(CCOC)C(C)c1ccco1 (stereo not drawn)	-8.7	-10.1	0.407	x
Cc1ccc(C)n1-c1nnc(N2CCC(C(=O)NCCCN3CCN(C)CC3)CC2)s1	x	0.6	x	x
CCOC(=O)c1c(NC(=O)CSc2nnc(C)s2)sc2c1CCCCC2	-10.6	-12.0	0.136	5.0
COc1ccc2[nH]c(=O)c(CN(Cc3cccs3)C(=S)Nc3cccc(C)c3)cc2c1	0.6	-4.2	-0.0171	10.2*
CCN=c1scc(C)n1/N=C/c1ccc(O)c(O)c1O	-6.3	-7.7	-1.02	-0.8
O=C(NCCCn1ccnc1)Nc1ccc2c(c1)OCO2	x	-6.2	x	x
CC1(NC(=O)CCc2nc3ccccc3c(=O)[nH]2)CCS(=O)(=O)C1 (stereo not drawn)	x	-49.8	x	x
CS(=O)(=O)N(CC(=O)N1CCN(c2ccccc2)CC1)c1cccc(Br)c1	34.8*	-1.3	-0.886	0.1
C/C(=N/NS(=O)(=O)c1ccc(Cl)cc1)c1cccc(NC(=O)c2ccc(Cl)cc2Cl)c1	30.8*	-2.6	0.436	3.0
CCOC(=O)C1CCN(S(=O)(=O)c2ccc(CC)cc2)CC1	-7.5	1.9	1.77	-0.3
Cc1ccc(S(=O)(=O)N(CC(=O)Nc2ccccc2C(=O)O)c2ccccc2)cc1	-12.6	-13.7	-0.504	8.7*
COc1ccc(CC(=O)N/N=C(/C)CC(=O)N(C)c2ccccc2)cc1	x	-14.4	x	x
Cc1c(C(=O)Nc2ccccc2)cn2c(nc3ccccc32)c1C#N	-10.9	-5.5	-1.13	1.9
CCn1cc(C=C2C(=O)c3ccccc3C2=O)c2ccccc21	75.1*	0.5	-3.13	5.2
O=C(Nc1cccc([N+](=O)[O-])c1)C1C2CC/C=C\CCC21 (stereo not drawn)	137.6*	-13.9	-0.429	x
COc1ccc(CNC(=O)CN(Cc2ccc(C)cc2)C(=O)c2csnn2)cc1	x	-25.7	x	x
CCOC(=O)c1c(NC(=O)CSc2nc3ccccc3o2)sc(C(C)=O)c1C	-89.9	-1.3	-0.574	9.2*
Cc1cc(Cl)ccc1OCC(=O)OCC(=O)Nc1ccc(F)c([N+](=O)[O-])c1	-17.6	5.6	3.15	9.2*
CN(c1cccc(NC(=O)COc2ccc(Cl)cc2Cl)c1)S(C)(=O)=O	0.2	-5.2	-0.0629	8.8*
COc1ccc(C(=O)c2cc(C(C)=O)c(Nc3ccccc3)s2)cc1	-19.1	-0.4	-1.01	9.1*
CCCCCn1nc(-c2ccccc2)c2nc3ccccc3nc21	-8.5	-29.4	-0.295	6.6
COc1ccc(-n2c(SCC(=O)NC3CCCCC3)nc3ccsc3c2=O)cc1	-9.6	-13.7	-0.809	9.1*
COc1cc(-c2[nH]ncc2CN(C)Cc2nonc2C)cc(OC)c1OC	4.2	3.6	-0.257	1.6
SMILES	NCF1 inh	pCIP destab	Dynein transport	RAM inhibit
CC(C)OCCCN1CN(S(=O)(=O)c2cccc(Cl)c2)c2nc3ccccc3nc21	-31.1	-5.9	0.00246	9.1*
COc1ccc(C(=O)NCCc2nnc3ccc(SCC(=O)N4CCCC4)nn23)cc1	x	14.7	x	x
CCn1c(COc2cccc(C)c2C)nnc1SCC(=O)N1CCN(c2ccc(OC)cc2)CC1	-6.0	-13.2	-0.202	8.8*
CCN(CC)c1ccc2cc(-c3nnc(-c4ccc(Br)cc4)o3)c(=O)oc2c1	x	x	-5.72*	x
CN(C)CCNC(=O)C(=O)C1C(=O)Nc2ccccc21 (stereo not drawn)	0.1	0.1	0.762	2.2
CCOC(=O)C1=C(CC)Nc2ccccc2N/C1=N\S(=O)(=O)c1ccc(C(=O)OCC)cc1	5.6	17.0	-0.75	9.3*
O=c1c(-c2nnc(SCc3ccc(Cl)c(Cl)c3)o2)cccn1Cc1ccccc1	7.6	-6.2	-0.111	10.6*
O=C(COC(=O)c1ccncc1)Nc1ccccc1	-0.9	2.2	0.476	1.6
